3 compounds from ChEMBL document CHEMBL1821591, “Cytotoxic bipyridines from the marine-derived actinomycete Actinoalloteichus cyanogriseus WH1-2216-6” (J Nat Prod, 2011) can be followed below.

Values after ≈ are worked out from the molar mass of the structure shown.

One test concerns HL-60. Briefly: Cytotoxicity against human HL60 cells after 72 hrs by MTT assay. In kind it is functional, cell-based. As to conditions: HL-60, 72 h. The essentials: (§1)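 MTT read-out on HL-60, K562 and KB; activity expressed as IC50 in μM.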
(Tetrazolium dyes change colour on reduction, which living cells bring about.)

The test system of a further test is Escherichia coli. Briefly: Antimicrobial activity against Escherichia coli after 24 hrs by agar dilution method. The test is classed as functional. For orientation: In agar dilution the substance is mixed into plates at graded concentrations.
A further test relates to A549. In words: Cytotoxicity against human A549 cells after 24 hrs by SRB assay. In kind it is functional, cell-based. As to conditions: A549, 24 h. On the technique in general: Sulforhodamine B stains cellular protein and so reports cell mass.
The next test relates to Candida albicans. Briefly: Antimicrobial activity against Candida albicans after 24 hrs by agar dilution method. The test is classed as functional.
Another test deals with K562. In words: Cytotoxicity against human K562 cells after 72 hrs by MTT assay. The test is classed as functional, cell-based. As to conditions: K562, 72 h. Put shortly: as §1
For the next test, the system named is KB. Briefly: Cytotoxicity against human KB cells after 72 hrs by MTT assay. In kind it is functional, cell-based. The essentials:
as §1

The subject of another test is Pseudomonas aeruginosa. In words: Antimicrobial activity against Pseudomonas aeruginosa after 24 hrs by agar dilution method. In kind it is functional.
Another test concerns Klebsiella aerogenes. In words: Antimicrobial activity against Aerobacter aerogenes after 24 hrs by agar dilution method. The test is classed as functional.

For `COc1cc(/C=N/O)nc(-c2ccccn2)c1` [CAERULOMYCIN A], the IC50 – broadly, the concentration that inhibits the measured activity by half – in the test on HL-60 was 710 nM; with A549 it was 260 nM; in the test with K562, greater than 50000 nM; in the test on KB, greater than 50000 nM. For the same compound, the MIC – broadly, the smallest concentration in the dilution series that meets the test's criterion for growth inhibition – in the test on Escherichia coli is 10.9 µM (≈ 2.5 µg/mL); in the test with Candida albicans, 21.8 µM (≈ 5 µg/mL); with Pseudomonas aeruginosa it was 21.8 µM (≈ 5 µg/mL).
For `O=C(O)c1cn(C2CC2)c2cc(N3CCNCC3)c(F)cc2c1=O` [CIPROFLOXACIN LACTATE], the MIC is 0.94 µM in the test with Klebsiella aerogenes, 1.2 µM in the test with Candida albicans and 3.8 µM against Pseudomonas aeruginosa.
Take `CC(=O)N1CCN(c2ccc(OCC3COC(Cn4ccnc4)(c4ccc(Cl)cc4Cl)O3)cc2)CC1` (centres undefined) [KETOCONAZOLE]: the MIC stood at 1.9 µM (≈ 1.01 µg/mL) against Escherichia coli, 0.94 µM (≈ 0.5 µg/mL) in the test on Klebsiella aerogenes, 1.2 µM (≈ 0.638 µg/mL) with Candida albicans and 3.8 µM (≈ 2.02 µg/mL) in the test with Pseudomonas aeruginosa.
